Measurements published in ChEMBL document CHEMBL4725223, “Structure-activity relationship studies on the inhibition of the bacterial translation of novel Odilorhabdins analogues” (Bioorg Med Chem, 2020).
≈ marks a conversion by molar mass, not a printed value. Starred links: 1 amine or outer side, 2 acyl side, 3 side chain; linkers in the order of their positions; H or OH if unused. Non-standard residues stand in square brackets, D forms with d. Residues, ends and D or L forms follow the SMILES beside them. Dab(3S-OH) = NC[C@H](O)[C@H](N)C(=O)O; X1 = O=C([C@@H](CCCO)N[*:1])[*:2]; ΔZArg = N=C(N)NCC/C=C(\N)C(=O)O

Experiments:
[1] = test system: Klebsiella pneumoniae; experiment: Antibacterial activity against Klebsiella pneumoniae by CLSI based broth microdilution method; format: functional
How it was run: (§1)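 MIC read by CLSI broth microdilution (M07-A10) from direct colony suspension inocula. Reference strains came from ATCC: wild-type E. coli ATCC 25922 and K. pneumoniae ATCC 13883. An efflux-defective ΔtolC E. coli isogenic to ATCC 25922 was also used.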

[2] = test system: Escherichia coli; experiment: Antibacterial activity against Escherichia coli by CLSI based broth microdilution method; format: functional; how it was run: as §1
[3] = test system: Escherichia coli; experiment: Antibacterial activity against efflux-defective (deltatolC) Escherichia coli ATCC 25922 by broth microdilution method; format: functional; how it was run: as §1
[4] = test system: Klebsiella pneumoniae; experiment: Antibacterial activity against wild type Klebsiella pneumoniae ATCC 13883 by CLSI based broth microdilution method; format: functional; how it was run: as §1
[5] = test system: Escherichia coli; experiment: Antibacterial activity against wild type Escherichia coli ATCC 25922 by CLSI based broth microdilution method; format: functional; how it was run: as §1
[6] = biological target: Bacterial 70S ribosome; experiment: Inhibition of ribosome-mediated translation in Cell-free Escherichia coli protein synthesis system using pCmGFP as plasmid incubated at 30 degreeC measured every 20 mins by invitro coupled transcription-translation system based fluorescence analysis; format: subcellular
How it was run: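 E. coli cell-free coupled transcription-translation; template was gfp amplified from pCmGFP and cloned into pEXP5-CT, 1 µg plasmid DNA added to start each reaction. Feed buffer added at 30 min. Run at 30 °C, fluorescence (ex 475/em 520 nm) read every 20 min. IC50 taken from the signal 1 h after feed buffer addition.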

SMILES: C[C@H](NC(=O)[C@@H](NC(=O)[C@@H](N)CCCCN)[C@@H](O)CN)C(=O)NCC(=O)N[C@H](CCCN)C(=O)N1CCC[C@H]1C(=O)N[C@@H](Cc1cnc[nH]1)C(=O)N[C@@H](CCCCN)C(=O)N/C(=C\CCNC(=N)N)C(=O)O
- MIC90 [1]: 8 µg/mL (≈ 7.83 µM)
- MIC90 [2]: 32 µg/mL (≈ 31.3 µM)
- MIC [3]: 8 µg/mL (≈ 7.83 µM)
- MIC [4]: 4 µg/mL (≈ 3.92 µM)
- MIC [5]: 8 µg/mL (≈ 7.83 µM)
- IC50 [6]: 0.5 µM

SMILES: C[C@H](NC(=O)[C@@H](NC(=O)[C@@H](N)CCCCN)[C@H](O)CN)C(=O)NCC(=O)N[C@H](CCCN)C(=O)N1CCC[C@H]1C(=O)N[C@@H](Cc1c[nH]cn1)C(=O)N[C@@H](CCCCN)C(=O)N/C(=C\CCNC(=N)N)C(=O)O
- IC50 [6]: > 40 µM

SMILES: C[C@H](NC(=O)[C@@H](NC(=O)[C@@H](N)CCCCN)[C@@H](O)C(C)(C)N)C(=O)NCC(=O)N[C@H](CCCN)C(=O)N1CCC[C@H]1C(=O)N[C@@H](Cc1c[nH]cn1)C(=O)N[C@@H](CCCCN)C(=O)N/C(=C\CCNC(=N)N)C(=O)O
- IC50 [6]: > 40 µM

SMILES: CCCC[C@@H](NC(=O)CNC(=O)[C@H](C)NC(=O)[C@@H](NC(=O)[C@@H](N)CCCCN)[C@@H](O)CN)C(=O)N1CCC[C@H]1C(=O)N[C@@H](Cc1c[nH]cn1)C(=O)N[C@@H](CCCCN)C(=O)N/C(=C\CCNC(=N)N)C(=O)O
- IC50 [6]: > 40 µM

SMILES: C[C@H](NC(=O)[C@@H](NC(=O)[C@@H](N)CCCCN)[C@@H](O)[C@@H](C)N)C(=O)NCC(=O)N[C@H](CCCN)C(=O)N1CCC[C@H]1C(=O)N[C@@H](Cc1c[nH]cn1)C(=O)N[C@@H](CCCCN)C(=O)N/C(=C\CCNC(=N)N)C(=O)O
- IC50 [6]: 10 µM

SMILES: C[C@H](NC(=O)[C@@H](NC(=O)[C@@H](N)CCCCN)[C@H](C)O)C(=O)NCC(=O)N[C@H](CCCN)C(=O)N1CCC[C@H]1C(=O)N[C@@H](Cc1c[nH]cn1)C(=O)N[C@@H](CCCCN)C(=O)N/C(=C\CCNC(=N)N)C(=O)O
- IC50 [6]: > 40 µM

SMILES: C[C@H](NC(=O)[C@H](CO)NC(=O)[C@@H](N)CCCCN)C(=O)NCC(=O)N[C@H](CCCN)C(=O)N1CCC[C@H]1C(=O)N[C@@H](Cc1c[nH]cn1)C(=O)N[C@@H](CCCCN)C(=O)N/C(=C\CCNC(=N)N)C(=O)O
- IC50 [6]: > 40 µM

SMILES: C[C@H](NC(=O)[C@H](CCN)NC(=O)[C@@H](N)CCCCN)C(=O)NCC(=O)N[C@H](CCCN)C(=O)N1CCC[C@H]1C(=O)N[C@@H](Cc1c[nH]cn1)C(=O)N[C@@H](CCCCN)C(=O)N/C(=C\CCNC(=N)N)C(=O)O
- IC50 [6]: 17 µM

SMILES: C[C@H](NC(=O)[C@@H](NC(=O)[C@@H](N)CCCCN)[C@@H](O)[C@H](C)N)C(=O)NCC(=O)N[C@H](CCCN)C(=O)N1CCC[C@H]1C(=O)N[C@@H](Cc1c[nH]cn1)C(=O)N[C@@H](CCCCN)C(=O)N/C(=C\CCNC(=N)N)C(=O)O
- IC50 [6]: > 40 µM

SMILES: C[C@H](NC(=O)[C@@H](NC(=O)[C@@H](N)CCCCN)[C@@H](O)CCN)C(=O)NCC(=O)N[C@H](CCCN)C(=O)N1CCC[C@H]1C(=O)N[C@@H](Cc1c[nH]cn1)C(=O)N[C@@H](CCCCN)C(=O)N/C(=C\CCNC(=N)N)C(=O)O
- IC50 [6]: 14.4 µM

SMILES: CO[C@@H](CN)[C@H](NC(=O)[C@@H](N)CCCCN)C(=O)N[C@@H](C)C(=O)NCC(=O)N[C@H](CCCN)C(=O)N1CCC[C@H]1C(=O)N[C@@H](Cc1c[nH]cn1)C(=O)N[C@@H](CCCCN)C(=O)N/C(=C\CCNC(=N)N)C(=O)O
- IC50 [6]: > 40 µM

SMILES: CNC[C@H](O)[C@H](NC(=O)[C@@H](N)CCCCN)C(=O)N[C@@H](C)C(=O)NCC(=O)N[C@H](CCCN)C(=O)N1CCC[C@H]1C(=O)N[C@@H](Cc1c[nH]cn1)C(=O)N[C@@H](CCCCN)C(=O)N/C(=C\CCNC(=N)N)C(=O)O
- MIC [3]: 64 µg/mL (≈ 61.8 µM)
- MIC [4]: 32 µg/mL (≈ 30.9 µM)
- MIC [5]: 64 µg/mL (≈ 61.8 µM)
- IC50 [6]: 3.2 µM

SMILES: C[C@H](NC(=O)[C@@H](NC(=O)[C@@H](N)CCCCN)[C@@H](O)CN)C(=O)NCC(=O)N[C@H](CCN)C(=O)N1CCC[C@H]1C(=O)N[C@@H](Cc1c[nH]cn1)C(=O)N[C@@H](CCCCN)C(=O)N/C(=C\CCNC(=N)N)C(=O)O
- IC50 [6]: 36.3 µM

SMILES: C[C@H](NC(=O)[C@@H](NC(=O)[C@@H](N)CCCCN)[C@@H](C)CN)C(=O)NCC(=O)N[C@H](CCCN)C(=O)N1CCC[C@H]1C(=O)N[C@@H](Cc1c[nH]cn1)C(=O)N[C@@H](CCCCN)C(=O)N/C(=C\CCNC(=N)N)C(=O)O
- IC50 [6]: 26.7 µM

SMILES: C[C@H](NC(=O)[C@@H](NC(=O)[C@@H](N)CCCCN)[C@@H](O)CN)C(=O)NCC(=O)N[C@](C)(CCCN)C(=O)N1CCC[C@H]1C(=O)N[C@@H](Cc1c[nH]cn1)C(=O)N[C@@H](CCCCN)C(=O)N/C(=C\CCNC(=N)N)C(=O)O
- IC50 [6]: 18.1 µM

SMILES: CNCCC[C@@H](NC(=O)CNC(=O)[C@H](C)NC(=O)[C@@H](NC(=O)[C@@H](N)CCCCN)[C@@H](O)CN)C(=O)N1CCC[C@H]1C(=O)N[C@@H](Cc1c[nH]cn1)C(=O)N[C@@H](CCCCN)C(=O)N/C(=C\CCNC(=N)N)C(=O)O
- IC50 [6]: > 40 µM

SMILES: C[C@H](N)CC[C@@H](NC(=O)CNC(=O)[C@H](C)NC(=O)[C@@H](NC(=O)[C@@H](N)CCCCN)[C@@H](O)CN)C(=O)N1CCC[C@H]1C(=O)N[C@@H](Cc1c[nH]cn1)C(=O)N[C@@H](CCCCN)C(=O)N/C(=C\CCNC(=N)N)C(=O)O
- IC50 [6]: 17.9 µM

SMILES: C[C@H](NC(=O)[C@@H](NC(=O)[C@@H](N)CCCCN)[C@@H](O)CN)C(=O)NCC(=O)N[C@H](CC[C@@H](C)N)C(=O)N1CCC[C@H]1C(=O)N[C@@H](Cc1c[nH]cn1)C(=O)N[C@@H](CCCCN)C(=O)N/C(=C\CCNC(=N)N)C(=O)O
- IC50 [6]: > 40 µM

SMILES: C[C@H](NC(=O)[C@@H](NC(=O)[C@@H](N)CCCCN)[C@@H](O)CN)C(=O)NCC(=O)N[C@H](CCCCN)C(=O)N1CCC[C@H]1C(=O)N[C@@H](Cc1c[nH]cn1)C(=O)N[C@@H](CCCCN)C(=O)N/C(=C\CCNC(=N)N)C(=O)O
- IC50 [6]: > 40 µM

SMILES: CC(=O)NCCC[C@@H](NC(=O)CNC(=O)[C@H](C)NC(=O)[C@@H](NC(=O)[C@@H](N)CCCCN)[C@@H](O)CN)C(=O)N1CCC[C@H]1C(=O)N[C@@H](Cc1c[nH]cn1)C(=O)N[C@@H](CCCCN)C(=O)N/C(=C\CCNC(=N)N)C(=O)O
- IC50 [6]: > 40 µM

SMILES: C[C@H](NC(=O)[C@@H](NC(=O)[C@@H](N)CCCCN)[C@@H](O)CN)C(=O)NCC(=O)N[C@H](CCCO)C(=O)N1CCC[C@H]1C(=O)N[C@@H](Cc1c[nH]cn1)C(=O)N[C@@H](CCCCN)C(=O)N/C(=C\CCNC(=N)N)C(=O)O (H-K[Dab(3S-OH)]AG[X1]PHK[ΔZArg]-OH)
- MIC [3]: > 64 µg/mL
- MIC [4]: > 64 µg/mL
- MIC [5]: > 64 µg/mL
- IC50 [6]: 1.3 µM
